Test results reported in ChEMBL document CHEMBL1154924, “Carbonic anhydrase activators: Activation of the beta-carbonic anhydrase from the pathogenic yeast Candida glabrata with amines and amino acids” (Bioorg Med Chem Lett, 2010).

How the values were obtained:
[1] = molecular target: T1, Carbonic anhydrase (Methanobacterium thermoautotrophicum) (UniProt Q50565); experiment: Activation of archaea Methanobacterium thermoautotrophicum recombinant carbonic anhydrase by stopped flow CO2 hydration method; conditions: Methanothermobacter thermautotrophicus
T1 sequence (whole entry): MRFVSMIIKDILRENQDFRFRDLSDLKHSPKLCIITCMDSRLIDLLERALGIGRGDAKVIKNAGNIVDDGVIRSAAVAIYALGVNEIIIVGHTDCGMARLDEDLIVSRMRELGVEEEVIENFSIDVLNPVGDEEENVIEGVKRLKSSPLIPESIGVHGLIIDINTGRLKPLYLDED

[2] = molecular target: T2, Carbonic anhydrase (Candida glabrata CBS 138) (UniProt Q6FTL6); experiment: Activation of Candida glabrata recombinant carbonic anhydrase by stopped flow CO2 hydration method; conditions: Nakaseomyces glabratus
T2 sequence (whole entry): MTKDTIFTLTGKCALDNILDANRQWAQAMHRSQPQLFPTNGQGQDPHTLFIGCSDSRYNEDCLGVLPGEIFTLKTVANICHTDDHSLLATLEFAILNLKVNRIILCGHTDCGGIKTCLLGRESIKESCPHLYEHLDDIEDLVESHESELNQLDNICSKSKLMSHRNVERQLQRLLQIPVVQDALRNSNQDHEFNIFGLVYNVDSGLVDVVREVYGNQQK
In short: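 Recombinant yeast enzyme; stopped-flow CO2 hydration at 25 °C in 20 mM Tris (pH 8.3) and 20 mM NaClO4, with 0.2 mM phenol red read at 557 nm over 10 s. CO2 was 1.7–17 mM. Activators came from 10 mM aqueous stocks and were preincubated 15 min at room temperature with enzyme. Uncatalyzed rates were subtracted. KA was fitted from catalytic enhancement versus activator concentration; mean ± standard error of three assays.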

NCCc1c[nH]cn1 = conditions: Homo sapiens
[3] = molecular target: Carbonic anhydrase 2 (Homo sapiens) (UniProt P00918); experiment: Activation of human recombinant carbonic anhydrase isoenzyme 2 by stopped flow CO2 hydration method
[4] = molecular target: T3, Carbonic anhydrase (Saccharomyces cerevisiae S288c) (UniProt P53615); experiment: Activation of Saccharomyces cerevisiae recombinant Nce103p by stopped flow CO2 hydration method
T3 sequence (whole entry): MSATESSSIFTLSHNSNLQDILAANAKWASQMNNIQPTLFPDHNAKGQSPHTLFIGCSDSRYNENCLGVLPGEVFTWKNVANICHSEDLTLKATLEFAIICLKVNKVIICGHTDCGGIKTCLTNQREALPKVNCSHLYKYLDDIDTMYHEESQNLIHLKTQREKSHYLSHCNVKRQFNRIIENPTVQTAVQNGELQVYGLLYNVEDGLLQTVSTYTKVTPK

N[C@@H](Cc1ccc(O)c(O)c1)C(=O)O
Ka [1]: 11.4 µM
Ka [2]: 23.3 µM

Nc1ccc(C[C@H](N)C(=O)O)cc1
Ka [1]: 89 µM
Ka [2]: 31.6 µM

Carbonic anhydrase 2 (Homo sapiens) (from UniProt P00918)
Km (NCCc1c[nH]cn1): 9.3 mM

NCc1ccccn1
Ka [1]: 18.7 µM
Ka [2]: 15 µM

NCCc1ccccn1
Ka [1]: 40 µM
Ka [2]: 16.3 µM

N[C@@H](Cc1c[nH]c2ccccc12)C(=O)O
Ka [1]: 16.9 µM
Ka [2]: 22.8 µM

N[C@H](Cc1ccc(O)c(O)c1)C(=O)O
Ka [1]: 15.6 µM
Ka [2]: 15.1 µM

CNC[C@@H](O)c1ccc(O)c(O)c1
Ka [1]: 11.5 µM
Ka [2]: 10.8 µM

N[C@@H](Cc1ccc(O)cc1)C(=O)O
Ka [1]: 10.5 µM
Ka [2]: 9.5 µM

NCCc1c[nH]c2ccc(O)cc12
Ka [1]: 62 µM
Ka [2]: 16.7 µM

N[C@@H](Cc1c[nH]cn1)C(=O)O
Ka [1]: 69 µM
Ka [2]: 37 µM

N[C@H](Cc1c[nH]c2ccccc12)C(=O)O
Ka [1]: 41 µM
Ka [2]: 12.1 µM

NCCN1CCOCC1
Ka [1]: 18.5 µM
Ka [2]: 10.1 µM

NCCc1c[nH]cn1
Ka [1]: 76 µM
Ka [2]: 27.4 µM

NCCN1CCNCC1
Ka [1]: 13.8 µM
Ka [2]: 14.9 µM

N[C@H](Cc1c[nH]cn1)C(=O)O
Ka [1]: 57 µM
Ka [2]: 21.2 µM

NCCc1ccc(O)c(O)c1
Ka [1]: 51 µM
Ka [2]: 27.6 µM

N[C@H](Cc1ccc(O)cc1)C(=O)O
Ka [1]: 19.2 µM
Ka [2]: 7.1 µM
Ka [3]: 0.058 µM
Ka [4]: 84 µM
